Test [1] concerns the target Sodium- and chloride-dependent GABA transporter 1 (Mus musculus) (UniProt P31648). The experiment in a line: Inhibition of NO711 binding to mouse GAT1 by MS-binding assay. More on the design: inhibition: concentration or dose not given beside the values. The conditions noted are these: for inhibition: concentration not given here. In short, it runs like this: (§1)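 Binding assay on murine GAT1 with unlabelled NO711 as marker, quantified by LC-MS/MS on a triple quadrupole instrument. Compounds were first screened at 100 μM. Those cutting NO711 binding by at least 50% were rated active and then given pKi values.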

The target is the same in test [2]. The experiment in a line: Inhibition of [3H]GABA uptake at GAT1 expressed in HEK cells. More on the design: inhibition: concentration or dose not given beside the values. The note with it: HEK293; for inhibition: concentration not given here.
Test [3] concerns Sodium- and chloride-dependent GABA transporter 2 (Mus musculus). As to the kind of experiment: Inhibition of [3H]GABA uptake at GAT2 expressed in HEK cells. More on the design: inhibition: concentration or dose not given beside the values. The conditions noted are these: HEK293; for inhibition: concentration not given here.
Test [4] concerns the target Sodium- and chloride-dependent GABA transporter 1 (Mus musculus) (UniProt P31648). The experiment in a line: Remaining NO711 binding to mouse GAT1 by MS-binding assay.
Test [5] relates to Sodium- and chloride-dependent GABA transporter 2 (Mus musculus). The experiment in a line: Inhibition of [3H]GABA uptake at GAT2 expressed in HEK cells at 100 uM. The conditions noted are these: HEK293.
Test [6] concerns Sodium- and chloride-dependent GABA transporter 3 (Mus musculus). As to the kind of experiment: Inhibition of [3H]GABA uptake at GAT3 expressed in HEK cells at 100 uM. The note with it: HEK293.
The test system of a further test is HEK293. The experiment in a line: Inhibition of [3H]GABA uptake at GAT4 expressed in HEK cells at 100 uM. The class given is cell-based. In short, it runs like this:
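[³H]GABA uptake measured in HEK cells stably transfected with the individual murine GABA transporter subtypes GAT1–GAT4. Compounds were first screened at 100 μM, and results are given as % remaining GABA uptake (means). Those cutting uptake by at least 50% were rated active and then given pIC50 values.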

Test [7] deals with Sodium- and chloride-dependent GABA transporter 1 (Mus musculus) (UniProt P31648). As to the kind of experiment: Inhibition of NO711 binding to mouse GAT1 at 100 uM by MS-binding assay. In short, it runs like this:
as §1

For test [8] the target is unchanged. As to the kind of experiment: Inhibition of [3H]GABA uptake at GAT1 expressed in HEK cells at 100 uM. The note with it: HEK293.

Consider `O=C(NCCc1ccccc1)C(CCO)N1CCN(C(c2ccc(F)cc2)c2ccc(F)cc2)CC1` (racemic), for which the inhibition (as a rule, the drop in the measured response relative to a control, in per cent) in test [1] amounted to 98%; in [2], 69%. Moreover, in [3], the pIC50 (commonly the IC50 on a negative log10 scale, so that one unit is a factor of ten) turned out to be 4.43.

Regarding `O=C(NCc1ccccc1)C(CCO)N1CCC(Cc2ccccc2)CC1` (racemic), the inhibition in test [1] came to 86%; in [2] it was 75%; in test [3], 49%.

As to `O=C(NCc1ccc(F)cc1)C(CCO)N1CCN(C(c2ccc(F)cc2)c2ccc(F)cc2)CC1` (racemic), the results for the pIC50 in [2] and in test [3] were 4.03 and 4.13, respectively. For the same compound, the remaining binding in test [4] came to 75%.

In the case of `COc1ccc(CNC(=O)C(CCO)N2CCN(C(c3ccccc3)c3ccccc3)CC2)cc1` (racemic), the figures for the inhibition in test [5] and in test [6] were 78% and 61%, respectively.

As to `O=C(NCc1ccccc1Cl)C(CCO)N1CCN(C(c2ccc(F)cc2)c2ccc(F)cc2)CC1` (racemic), the pIC50 in test [2] is 4.2; in [3], 4.17. Besides, the remaining binding in [4] came to 93%.

With `O=C(NCc1ccccc1)C(CCO)N1CCN(C(c2ccccc2)c2ccccc2)CC1` (racemic), the results for the inhibition (in the test with HEK293; in test [6]) were 54% and 46%, respectively. For the same compound, the pKi (usually −log10 of the Ki, conventionally taken in molar units) in test [1] worked out at 4.96. In addition, the values for the pIC50 in test [2] and in test [3] were 4.66 and 4.47, respectively.

Consider `O=C(NCCc1ccccc1)C(CCO)N1CCN(C(c2ccccc2)c2ccccc2)CC1` (racemic), for which the inhibition turned out to be 93% in [5] and 80% in test [6].

For the compound `O=C(NCc1ccc(Cl)cc1)C(CCO)N1CCNCC1` (racemic), the inhibition in test [2] was found to be 79%; in test [3] it was 98%.

Take `O=C(NCc1ccc(F)cc1)C(CCO)N1CCN(C(c2ccccc2)c2ccccc2)CC1` (racemic): the pKi in test [1] was 4.82. In test [2], this compound returned a pIC50 of 4.84. Moreover, the inhibition in [5] is 52%.

Turning to `O=C(NCc1ccc(Cl)cc1)C(CCO)N1CCN(C(c2ccccc2)c2ccccc2)CC1` (racemic), in test [1], the pKi came out at 4.33. The pIC50 came out at 4.88 in [2] and 4.56 in [3].

Regarding `O=C(NCc1ccccc1F)C(CCO)N1CCN(C(c2ccc(F)cc2)c2ccc(F)cc2)CC1` (racemic), the values for the inhibition in test [2] and in [3] were 97% and 65%, respectively. Also, the remaining binding in test [4] is 92%.

Take `Cc1ccc(CNC(=O)C(CCO)N2CCN(C(c3ccc(F)cc3)c3ccc(F)cc3)CC2)cc1` (racemic): the pIC50 in [2] was 4.23; in test [3], 4.44. In test [4], the remaining binding was 92%.

Regarding `O=C(NCc1ccccc1)C(CCO)N1CCN(C(c2ccc(F)cc2)c2ccc(F)cc2)CC1` (racemic), the figures for the pIC50 in test [2] and in test [3] were 4.19 and 4.33, respectively. Also, in test [4], the remaining binding amounted to 63%.

Turning to `O=C(NCc1ccccc1)C(CCO)N1CCOCC1` (racemic), the inhibition came out at 95% in test [1], 113% in test [2] and 98% in test [3].

Take `O=C(NCc1ccccc1F)C(CCO)N1CCN(C(c2ccccc2)c2ccccc2)CC1` (racemic): in test [7], the inhibition was 55%. Further, the pIC50 in test [2] is 4.48; in [3], 4.33.

With `O=C(NCc1ccccc1)C(CCO)N1CCNCC1` (racemic), the inhibition in [1] amounted to 76%; in test [2] it was 63%; in test [3] it was 98%.

Consider `NC(=O)C(CCO)N1CCN(C(c2ccc(F)cc2)c2ccc(F)cc2)CC1` (racemic), for which the inhibition was 106% in test [1], 66% in test [2] and 84% in test [3].

For the compound `NC(=O)C(CCO)N1CCNCC1` (racemic), the inhibition in [2] stood at 84%; in test [3], 110%.

For the compound `Cc1ccc(CNC(=O)C(CCO)N2CCN(C(c3ccccc3)c3ccccc3)CC2)cc1` (racemic), the remaining binding in test [4] was 61%.

As for `NC(=O)C(CCO)N1CCN(C(c2ccccc2)c2ccccc2)CC1` (racemic), the inhibition in [6] was 83%. Moreover, the remaining binding in test [4] stood at 98%.

Consider `O=C(NCc1ccc(Cl)cc1)C(CCO)N1CCN(C(c2ccc(F)cc2)c2ccc(F)cc2)CC1` (racemic), for which the results for the pIC50 in [2] and in [3] were 4.14 and 4.35, respectively. Further, in test [4], the remaining binding was 102%.

As to `O=C(NCc1ccccc1Cl)C(CCO)N1CCN(C(c2ccccc2)c2ccccc2)CC1` (racemic), the results for the inhibition in test [5], in [6] and in [8] were 72%, 73% and 83%, respectively.

Consider `COc1ccc(CNC(=O)C(CCO)N2CCN(C(c3ccc(F)cc3)c3ccc(F)cc3)CC2)cc1` (racemic), for which the inhibition in [1] stood at 101%; in [2] it was 93%; in test [3] it was 65%.
